The source of these data is ChEMBL document CHEMBL1629602, “Reconstruction of the phenotypes of methicillin-resistant Staphylococcus aureus by replacement of the staphylococcal cassette chromosome mec with a plasmid-borne copy of Staphylococcus sciuri pbpD gene” (2009).

Experiment [1] deals with Staphylococcus aureus. The experiment can be described thus: Antibacterial activity against chloramphenicol, tetracycline-resistant Staphylococcus aureus COL-S carrying SAmecA/mecI-mecR1 plasmid. The class given is functional. The method in brief: (§1)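 Oxacillin MIC by population analysis: overnight-culture aliquots plated on tryptic soy agar with increasing oxacillin concentrations. CFU counted after 72 h at 30°C.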

Experiment [2] deals with Staphylococcus aureus. The experiment is described as follows: Antibacterial activity against chloramphenicol-resistant Staphylococcus aureus COL carrying mecI-mecR1 plasmid. The class given is functional. The method in brief: as §1
Experiment [3] concerns Staphylococcus aureus. The experiment is described as follows: Antibacterial activity against tetracycline-resistant Staphylococcus aureus COL-S carrying SAmecA plasmid. The class given is functional. The method, boiled down:
as §1

For experiment [4], the system named is Staphylococcus aureus. The experiment is described as follows: Antibacterial activity against chloramphenicol, tetracycline-resistant Staphylococcus aureus COL-S carrying SSpbpD/mecI-mecR1 plasmid. The class given is functional. The method in brief:
as §1

For experiment [5], the system named is Staphylococcus aureus. The experiment is described as follows: Antibacterial activity against chloramphenicol-susceptible and oxacillin, erythromycin, tetracycline-resistant Staphylococcus aureus COL.
Experiment [6] deals with Staphylococcus aureus. The experiment is described as follows: Antibacterial activity against tetracycline-resistant Staphylococcus aureus COL-S carrying SSpbpD plasmid. The class given is functional. The method in brief: as §1
The subject of experiment [7] is Staphylococcus aureus. The experiment is described as follows: Antibacterial activity against oxacillin, chloramphenicol, erythromycin-susceptible and tetracycline-resistant Staphylococcus aureus COL-S with SCCmec excised. The class given is functional. The method, boiled down:
as §1

In brackets after ≈: the same amount, converted by molar mass.

Regarding `CO/N=C(\C(=O)N[C@@H]1C(=O)N2C(C(=O)O)=C(COC(C)=O)CS[C@H]12)c1csc(N)n1` [CEFOTAXIME], the MIC (as a rule, the lowest concentration that inhibits growth of the organism) amounted to 6 µg/mL (≈ 13.2 µM) in the experiment with Staphylococcus aureus [1]; 6 µg/mL (≈ 13.2 µM) in the experiment with Staphylococcus aureus [2]; 800 µg/mL (≈ 1760 µM) against Staphylococcus aureus [3]; 6 µg/mL (≈ 13.2 µM) against Staphylococcus aureus [4]; 800 µg/mL (≈ 1760 µM) against Staphylococcus aureus [5]; 200 µg/mL (≈ 439 µM) with Staphylococcus aureus [6]. This compound also showed an MIC against Staphylococcus aureus [7] of 0.8 µg/mL (≈ 1.76 µM).

Take `CO[C@@]1(NC(=O)Cc2cccs2)C(=O)N2C(C(=O)O)=C(COC(N)=O)CS[C@@H]21` [CEFOXITIN]: the minimal inhibitory concentration (MIC) against Staphylococcus aureus [1] came out at 6 µg/mL (≈ 14 µM); in the experiment on Staphylococcus aureus [2] it was 3 µg/mL (≈ 7.02 µM); against Staphylococcus aureus [3] it was 400 µg/mL (≈ 936 µM); with Staphylococcus aureus [4] it was 1.5 µg/mL (≈ 3.51 µM); with Staphylococcus aureus [5], 800 µg/mL (≈ 1870 µM); with Staphylococcus aureus [6] it was 200 µg/mL (≈ 468 µM). In the experiment on Staphylococcus aureus [7], the MIC was 3 µg/mL (≈ 7.02 µM).

With `CO/N=C(\C(=O)N[C@@H]1C(=O)N2C(C(=O)O)=CCS[C@H]12)c1csc(N)n1` [CEFTIZOXIME], the MIC with Staphylococcus aureus [1] stood at 3 µg/mL (≈ 7.82 µM); against Staphylococcus aureus [2] it was 3 µg/mL (≈ 7.82 µM); against Staphylococcus aureus [3], 800 µg/mL (≈ 2090 µM); in the experiment on Staphylococcus aureus [4] it was 12 µg/mL (≈ 31.3 µM); in the experiment with Staphylococcus aureus [5] it was 800 µg/mL (≈ 2090 µM); with Staphylococcus aureus [6], 400 µg/mL (≈ 1040 µM). In the experiment with Staphylococcus aureus [7], this compound came in with an MIC of 0.8 µg/mL (≈ 2.09 µM).

As for `CC1=C(C(=O)O)N2C(=O)[C@@H](NC(=O)[C@H](N)C3=CCC=CC3)[C@H]2SC1` [CEPHRADINE], the MIC came out at 12 µg/mL (≈ 34.3 µM) against Staphylococcus aureus [1]; 6 µg/mL (≈ 17.2 µM) against Staphylococcus aureus [2]; 400 µg/mL (≈ 1140 µM) against Staphylococcus aureus [3]; 3 µg/mL (≈ 8.59 µM) in the experiment on Staphylococcus aureus [4]; 400 µg/mL (≈ 1140 µM) in the experiment with Staphylococcus aureus [5]; 100 µg/mL (≈ 286 µM) against Staphylococcus aureus [6]. This compound registered an MIC in the experiment on Staphylococcus aureus [7] of 6 µg/mL (≈ 17.2 µM).

As to `N[C@@H]1CONC1=O` [CYCLOSERINE], the values for the MIC in the experiment with Staphylococcus aureus [3], against Staphylococcus aureus [5] and against Staphylococcus aureus [6] were 8 µg/mL (≈ 78.4 µM), 1 µg/mL (≈ 9.79 µM) and 0.75 µg/mL (≈ 7.35 µM), respectively.

With `Cc1onc(-c2ccccc2)c1C(=O)N[C@@H]1C(=O)N2[C@@H]1SC(C)(C)[C@@H]2C(=O)O` [OXACILLIN], the MIC was 0.8 µg/mL (≈ 1.99 µM) against Staphylococcus aureus [1]; 0.4 µg/mL (≈ 0.996 µM) with Staphylococcus aureus [2]; 400 µg/mL (≈ 996 µM) in the experiment with Staphylococcus aureus [3]; 0.4 µg/mL (≈ 0.996 µM) against Staphylococcus aureus [4]; 800 µg/mL (≈ 1990 µM) against Staphylococcus aureus [5]; 400 µg/mL (≈ 996 µM) against Staphylococcus aureus [6]. In the experiment on Staphylococcus aureus [7], this compound displayed an MIC of 0.8 µg/mL (≈ 1.99 µM).
